In data set [1] the test system is Mus musculus. Description: Anticonvulsant activity in mouse assessed as protection against maximal electric shock-induced seizures at 100 mg/kg, ip measured after […]. The class given is functional, organism-based.
Data set [2] deals with Mus musculus. Description: Anticonvulsant activity in mouse assessed as protection against maximal electric shock-induced seizures at 30 mg/kg, ip measured after 0.5 hrs. In kind it is functional, organism-based. Put shortly: (§1)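 Mice dosed ip with suspension in 0.5% methylcellulose; maximal electroshock applied at the listed time after dosing. Protection = abolition of hindlimb tonic extension component of seizure; reported as animals protected/animals tested.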

Data set [3] concerns Mus musculus. Description: Anticonvulsant activity in mouse assessed as protection against maximal electric shock-induced seizures at 30 mg/kg, ip measured after 4 hrs. In kind it is functional, organism-based. Put shortly:
as §1

The test system of data set [4] is Mus musculus. Description: Anticonvulsant activity in mouse assessed as protection against maximal electric shock-induced seizures at 100 mg/kg, ip measured after 0.5 hrs. The class given is functional, organism-based. The essentials: as §1
Data set [5] concerns Mus musculus. Briefly: Anticonvulsant activity in mouse assessed as protection against maximal electric shock-induced seizures at 100 mg/kg, ip measured after 1 hr. In kind it is functional, organism-based. The essentials:
as §1

The test system of data set [6] is Mus musculus. Briefly: Anticonvulsant activity in mouse assessed as protection against maximal electric shock-induced seizures at 100 mg/kg, ip measured after 4 hrs. In kind it is functional, organism-based. The essentials:
as §1

Data set [7] relates to Mus musculus. Briefly: Anticonvulsant activity in mouse assessed as protection against maximal electric shock-induced seizures at 300 mg/kg, ip measured after 0.5 hrs. In kind it is functional, organism-based. The essentials:
as §1

For data set [8], the system named is Mus musculus. Description: Anticonvulsant activity in mouse assessed as protection against maximal electric shock-induced seizures at 300 mg/kg, ip measured after 4 hrs. In kind it is functional, organism-based. The essentials:
as §1

Data set [9] relates to Mus musculus. Briefly: Anticonvulsant activity in mouse assessed as protection against subcutaneous pentylenetetrazol-induced seizures at 30 mg/kg, ip measured after 0.5 hrs. In kind it is functional, organism-based. Put shortly: (§2)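 Mice dosed ip as 0.5% methylcellulose suspension; pentylenetetrazole 85 mg/kg in 0.9% NaCl injected subcutaneously into posterior midline, animals watched at least 30 min. Protection = no threshold seizure (single clonic spasm episode lasting ≥5 s); scored protected/tested.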

Data set [10] deals with Mus musculus. Description: Anticonvulsant activity in mouse assessed as protection against subcutaneous pentylenetetrazol-induced seizures at 100 mg/kg, ip measured after 0.5 hrs. In kind it is functional, organism-based. The essentials: as §2
The subject of data set [11] is Mus musculus. Briefly: Anticonvulsant activity in mouse assessed as protection against subcutaneous pentylenetetrazol-induced seizures at 300 mg/kg, ip measured after 0.5 hrs. In kind it is functional, organism-based. Put shortly:
as §2

In data set [12] the test system is Mus musculus. Briefly: Anticonvulsant activity in mouse assessed as protection against subcutaneous pentylenetetrazol-induced seizures at 30 mg/kg, ip measured after 4 hrs. The class given is functional, organism-based. Put shortly: as §2
In data set [13] the test system is Mus musculus. Briefly: Anticonvulsant activity in mouse assessed as protection against subcutaneous pentylenetetrazol-induced seizures at 100 mg/kg, ip measured after 4 hrs. In kind it is functional, organism-based. The essentials:
as §2

For data set [14], the system named is Mus musculus. Description: Anticonvulsant activity in mouse assessed as protection against subcutaneous pentylenetetrazol-induced seizures at 300 mg/kg, ip measured after 4 hrs. The class given is functional, organism-based. The essentials:
as §2

Data set [15] deals with Mus musculus. Description: Neurotoxicity in mouse at 30 mg/kg, ip after […] by rotarod test. The class given is toxicity, organism-based. The following applies: in vivo. A general note: The rotarod test checks motor coordination on a turning rod.
In data set [16] the test system is Mus musculus. Briefly: Neurotoxicity in mouse at 100 mg/kg, ip after 1 hr by rotarod test. In kind it is toxicity, organism-based. The following applies: in vivo. Put shortly: (§3)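 Mice were dosed ip with compound suspended in 0.5% methylcellulose. Rotarod: a 1 in. knurled rod turning at 6 rpm. Neurotoxicity was scored as failure to stay on the rod for at least 1 min in each of three trials. Results are given as the number of animals affected out of the number tested.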

In data set [17] the test system is Mus musculus. Briefly: Neurotoxicity in mouse at 300 mg/kg, ip after 0.5 hrs by rotarod test. The class given is toxicity, organism-based. The following applies: in vivo. Put shortly:
as §3

Data set [18] relates to Mus musculus. Description: Neurotoxicity in mouse at 300 mg/kg, ip after 4 hrs by rotarod test. In kind it is toxicity, organism-based. The following applies: in vivo. Put shortly:
as §3

In data set [19] the test system is Mus musculus. Description: Anticonvulsant activity in ip dosed mouse assessed as protection against maximal electric shock-induced seizures. In kind it is functional, organism-based. The essentials: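 Compound suspended in 0.5% methylcellulose and given ip to mice; screening doses 30, 100 and 300 mg/kg, read at 0.25–4 h. Protection was defined as abolition of hindlimb tonic extension.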

The subject of data set [20] is Mus musculus. Description: Anticonvulsant activity in mouse assessed as protection against 6 Hz psychomotor seizure at 50 mg/kg, ip after 1 hr. The class given is functional, organism-based. The essentials:
(§4)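 Suspension in 0.5% methylcellulose given ip to mice; corneal stimulation with 0.2 ms monopolar rectangular pulses at 6 Hz for 3 s from a constant current device, mice restrained then released to observation cage. Protected if normal exploratory behaviour resumed within 10 s of stimulation. Scored as protected/tested, 4 mice per group.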

The test system of data set [21] is Mus musculus. Description: Anticonvulsant activity in mouse assessed as protection against 6 Hz psychomotor seizure at 50 mg/kg, ip after 2 hrs. The class given is functional, organism-based. The essentials: as §4
In data set [22] the test system is Mus musculus. Briefly: Anticonvulsant activity in mouse assessed as protection against 6 Hz psychomotor seizure at 50 mg/kg, ip after 4 hrs. In kind it is functional, organism-based. Put shortly:
as §4

Data set [23] concerns Mus musculus. Description: Neurotoxicity in mouse at 50 mg/kg, ip after 0.5 hrs by rotarod test. The class given is toxicity, organism-based. The following applies: in vivo. The essentials:
as §3

Data set [24] has as its system Mus musculus. Briefly: Neurotoxicity in mouse at 50 mg/kg, ip after 1 hr by rotarod test. In kind it is toxicity, organism-based. The following applies: in vivo. Put shortly: as §3
Data set [25] concerns Mus musculus. Description: Neurotoxicity in mouse at 50 mg/kg, ip after 2 hrs by rotarod test. The class given is toxicity, organism-based. The following applies: in vivo. The essentials: as §3
Data set [26] has as its system Mus musculus. Description: Neurotoxicity in mouse at 50 mg/kg, ip after 4 hrs by rotarod test. The class given is toxicity, organism-based. The following applies: in vivo. Put shortly: as §3
For data set [27], the system named is Vibrio harveyi. Description: Mutagenicity in Vibrio harveyi BB7 assessed as number of colonies after 48 hrs (reference value: 13 to 14 no_unit). The following applies: in vivo. In kind it is ADME, organism-based. Put shortly: (§5)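 Vibrio harveyi mutagenicity test: test compound was added to exponentially growing cultures (A600 = 0.1, 30 °C) and grown to OD600 0.3–0.4. Then 5 × 10^6 cells were plated on BOSS agar with neomycin (final 100 µg/mL) and incubated 48 h at 30 °C. Neomycin-resistant colonies were counted. Triplicate; controls were water, DMSO and NQNO 40 ng/mL.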

Data set [28] deals with Vibrio harveyi. Briefly: Mutagenicity in Vibrio harveyi BB7X assessed as number of colonies after 48 hrs (reference value: 15 to 16 no_unit). The class given is ADME, organism-based. The following applies: in vivo. The essentials: as §5
Data set [29] has as its system Vibrio harveyi. Briefly: Mutagenicity in Vibrio harveyi BB7M assessed as number of colonies after 48 hrs (reference value: 13 to 14 no_unit). The class given is ADME, organism-based. The following applies: in vivo. Put shortly: as §5
For data set [30], the system named is Vibrio harveyi. Description: Mutagenicity in Vibrio harveyi BB7XM assessed as number of colonies after 48 hrs (reference value: 14 no_unit). The following applies: in vivo. The class given is ADME, organism-based. Put shortly: as §5
Data set [31] deals with Vibrio harveyi. Description: Antimutagenic activity against Vibrio harveyi BB7 assessed as inhibition of NQNO-induced mutagenicity after 48 hrs. The class given is functional. Put shortly: (§6)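 V. harveyi cultures grown exponentially to A600 0.1 at 30 °C, exposed to test compound for 15 min, then to NQNO, and grown on to A600 0.3–0.4. 5 × 10⁶ cells plated on BOSS agar with neomycin (100, final). Neomycin-resistant colonies counted after 48 h at 30 °C. Result given as % inhibition of NQNO mutagenicity; three independent repeats.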

Data set [32] has as its system Vibrio harveyi. Description: Antimutagenic activity against Vibrio harveyi BB7X assessed as inhibition of NQNO-induced mutagenicity after 48 hrs. The class given is functional. Put shortly:
as §6

In data set [33] the test system is Vibrio harveyi. Briefly: Antimutagenic activity against Vibrio harveyi BB7M assessed as inhibition of NQNO-induced mutagenicity after 48 hrs. The class given is functional. The essentials:
as §6

Data set [34] concerns Vibrio harveyi. Description: Antimutagenic activity against Vibrio harveyi BB7XM assessed as inhibition of NQNO-induced mutagenicity after 48 hrs. The class given is functional. Put shortly: as §6

The source made the active and inactive calls.

On to `Cc1cccc(OCCCNCC(O)c2ccccc2)c1C` (centres undefined), for which the outcome in data set [1], in data set [2], in data set [3], in data set [4], in [5] and in [6] was inactive. The result in [8], in [9], in data set [10], in [11], in data set [12] and in data set [13] was inactive. Moreover, the result in [14] was inactive. Besides, in data set [7], the outcome was Active. Besides, the Activity entry in data set [15], in data set [16], in data set [17] and in [18] was “Toxic” throughout.
`Cc1cccc(C)c1OCC(C)N` (centres undefined) [MEXILETINE]: the EC50 in data set [19] was 20 mg/kg.
`Cc1cc(C)c(OCCOCCN[C@@H]2CCCC[C@H]2O)c(C)c1` (racemic): the result in [20], in [21] and in data set [22] was inactive. Also, the Activity result in data set [23] is given as “Non-toxic”; in [24] it was “Non-toxic”; in data set [25] it was “Non-toxic”; in data set [26], “Non-toxic”; in data set [27], 20; in data set [28], 15. The Activity in [29] is 10; in data set [30] it was 26. The “inhibition (INH)” value in data set [31] is on record as 62%; in data set [32], 0%; in data set [33], 27%; in data set [34], 0%.

The values above are taken from ChEMBL document CHEMBL3774372, “Design, physico-chemical properties and biological evaluation of some new N-[(phenoxy)alkyl]- and N-{2-[2-(phenoxy)ethoxy]ethyl}aminoalkanols as anticonvulsant agents” (Bioorg Med Chem, 2016).
